This note sets out measurements from ChEMBL document CHEMBL4673255, “Acylated 1H-1,2,4-Triazol-5-amines Targeting Human Coagulation Factor XIIa and Thrombin: Conventional and Microscale Synthesis, Anticoagulant Properties, and Mechanism of Action” (J Med Chem, 2020).

The target in data set [1] is Coagulation factor X (Homo sapiens, UniProt P00742). Description: Inhibition of human coagulation factor Xa using Boc-Ile-Glu-Gly-Arg-AMC as fluorogenic substrate measured at 1 min interval for 1 hr by fluorometric assay.
For data set [2], the target named is T1, Coagulation factor XII (Homo sapiens, UniProt P00748).
T1 sequence (P00748 whole entry): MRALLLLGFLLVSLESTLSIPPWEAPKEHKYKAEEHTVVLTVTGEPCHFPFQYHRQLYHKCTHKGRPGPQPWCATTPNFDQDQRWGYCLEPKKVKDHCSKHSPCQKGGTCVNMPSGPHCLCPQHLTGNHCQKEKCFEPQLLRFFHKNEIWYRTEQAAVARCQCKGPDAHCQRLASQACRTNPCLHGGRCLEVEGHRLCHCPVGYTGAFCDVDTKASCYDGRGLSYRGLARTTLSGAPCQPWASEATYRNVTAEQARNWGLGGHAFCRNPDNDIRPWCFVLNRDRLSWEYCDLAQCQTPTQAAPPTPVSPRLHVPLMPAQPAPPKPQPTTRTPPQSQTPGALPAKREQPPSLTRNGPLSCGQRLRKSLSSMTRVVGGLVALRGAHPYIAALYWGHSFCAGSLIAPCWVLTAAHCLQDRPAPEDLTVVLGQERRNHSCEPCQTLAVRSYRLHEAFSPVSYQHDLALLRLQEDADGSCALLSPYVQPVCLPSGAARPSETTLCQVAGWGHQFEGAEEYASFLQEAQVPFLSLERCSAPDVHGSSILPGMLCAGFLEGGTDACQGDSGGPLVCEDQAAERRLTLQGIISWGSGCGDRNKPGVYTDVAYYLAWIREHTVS
Description: Inhibition of human coagulation factor XIIA using Boc-Gln-Gly-Arg-AMC as fluorogenic substrate measured at 1 min interval for 1 hr by fluorometric assay.

The target in data set [3] is Prothrombin (Homo sapiens, UniProt P00734). Description: Inhibition of human coagulation factor alpha-thrombin using Boc-Val-Pro-Arg-AMC as fluorogenic substrate measured at 1 min interval for 1 hr by fluorometric assay.
Data set [4] in a line: Inhibition of porcine trypsin using Z-Gly-Gly-Arg-AMC as fluorogenic substrate measured at 1 min interval for 1 hr by fluorometric assay. More on the design: species or system Sus scrofa.
Data set [5] has as its target T2, Coagulation factor XII (Homo sapiens) (UniProt P00748).
T2 sequence (whole entry): T1 sequence (P00748 whole entry)
Description: Inhibition of human coagulation factor XIIA in presence of Boc-Gln-Gly-Arg-AMC as fluorogenic substrate at 1 uM measured at 1 min interval for 1 hr by fluorometric assay relative to control. A digest of the protocol:
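Screening of crude microscale amide-coupling products. Conversion was measured by 1H NMR and product content normalised to 76 µmol/L in DMSO, then tested at 1 µM and 100 nM in the fluorogenic FXIIa or thrombin assay. A 0-conversion reaction served as blank. Percent inhibition is from triplicates.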

The test system of data set [6] is Blood. Description: Effect on blood coagulation in human blood assessed as increase in prothrombin time at 300 uM incubated for 3 mins followed by CaCl2 addition by PT reagent based assay relative to control. Type of data set: ADME, tissue-based. The conditions noted are these: 0.05 h. A digest of the protocol:
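Clotting was started with PT reagent already containing CaCl2, prewarmed to 37 °C, and clotting time was recorded. Increase is given relative to DMSO; at least triplicate, mean ± SD.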

For data set [7], the system named is Blood. Description: Anticoagulant activity in human blood assessed as increase in activated partial thromboplastin time at 300 uM incubated for 1 min by aPTT reagent based assay relative to control. Type of data set: functional. Summed up:
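Compounds were tested at 300 µM, and the increase was expressed relative to DMSO. The doubling concentration (EC2×) is the concentration prolonging aPTT twofold. At least triplicate, mean ± SD.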

Data set [8] is filed under the species Homo sapiens. Description: Selectivity index, ratio of IC50 for inhibition of human coagulation factor alpha-thrombin using Boc-Val-Pro-Arg-AMC as fluorogenic substrate to IC50 for inhibition of human coagulation factor XIIA using Boc-Gln-Gly-Arg-AMC as fluorogenic substrate incubated for 1 hr by fluorometric assay.

Some results are limits rather than exact numbers.

Sequence of Coagulation factor X (P00742 41-179 limits assumed): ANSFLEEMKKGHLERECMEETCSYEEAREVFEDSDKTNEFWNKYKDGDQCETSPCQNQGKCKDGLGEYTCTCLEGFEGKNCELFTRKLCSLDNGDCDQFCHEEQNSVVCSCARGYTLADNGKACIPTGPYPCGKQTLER
Sequence of Coagulation factor X (P00742 235-488 limits assumed): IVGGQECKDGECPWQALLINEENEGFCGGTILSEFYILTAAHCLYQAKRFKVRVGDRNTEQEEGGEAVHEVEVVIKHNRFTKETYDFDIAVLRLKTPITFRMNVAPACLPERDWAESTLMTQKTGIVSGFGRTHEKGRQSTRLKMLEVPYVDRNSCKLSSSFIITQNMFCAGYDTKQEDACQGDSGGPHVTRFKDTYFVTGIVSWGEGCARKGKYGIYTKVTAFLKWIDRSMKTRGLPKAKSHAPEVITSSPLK

As usually defined, the IC50 is the concentration needed to halve the response being measured. The inhibition is how much of the control response was suppressed. As for `Nc1nc(-c2ccccn2)nn1C(=O)Cc1ccccc1`, the IC50 is greater than 5 µM in data set [1], 0.21 µM in data set [2], 0.509 µM in data set [3] and greater than 5 µM in data set [4]. Also, the inhibition in data set [5] was 87%.

Turning to `Nc1nc(-c2ccccn2)nn1C(=O)c1ccc(C(F)(F)F)cc1`, the IC50 is greater than 5 µM in data set [1], 3.21 µM in data set [2], 4.57 µM in data set [3] and greater than 5 µM in data set [4]. Further, the Activity in data set [6] is 8%; in data set [7], 40%. Further, the inhibition in data set [5] was determined as 14%.

Take `Nc1nc(Nc2cccnc2)nn1C(=O)c1ccccc1`: the IC50 in data set [1] was greater than 5 µM; in data set [2], greater than 5 µM; in data set [3], greater than 8 µM; in data set [4] it was greater than 5 µM. For the same molecule, the Activity turned out to be 2% in data set [6] and 1% in data set [7].

`Nc1nc(-c2ccccn2)nn1C(=O)c1ccco1`: the IC50 in data set [1] was greater than 5 µM; in data set [2], 0.968 µM; in data set [3], 1.77 µM; in data set [4], greater than 5 µM. In addition, the inhibition in data set [5] was 54%.

Turning to `Nc1nc(-c2ccccn2)nn1C(=O)C1CCOCC1`, the IC50 in data set [1] was greater than 5 µM; in data set [2], 12.1 µM; in data set [3] it was greater than 5 µM; in data set [4], greater than 5 µM. Besides, the inhibition in data set [5] came to 1%.

Take `COc1ccc(C(=O)n2nc(-c3ccccn3)nc2N)cc1`: the IC50 in data set [1] is greater than 5 µM; in data set [2], 0.291 µM; in data set [3], 0.329 µM; in data set [4], greater than 5 µM. For the same molecule, the Activity in data set [6] came out at 14%; in data set [7], 108%. Besides, the inhibition in data set [5] was found to be 80%.

Consider `CCc1ccc(C(=O)n2nc(-c3ccccn3)nc2N)cc1`, for which the IC50 in data set [1] is greater than 5 µM; in data set [2] it was 0.162 µM; in data set [3], 0.308 µM; in data set [4] it was greater than 5 µM. Also, the Activity in data set [6] was 6%; in data set [7], 114%. The inhibition in data set [5] came to 85%.

As to `Nc1nc(-c2ccccn2)nn1C(=O)/C=C/c1ccccc1`, the IC50 in data set [1] was greater than 5 µM; in data set [2], 9.82 µM; in data set [3], 1.56 µM; in data set [4] it was greater than 5 µM. Besides, the inhibition in data set [5] turned out to be 21%.

On to `Nc1nc(-c2ccccn2)nn1C(=O)c1ccc([N+](=O)[O-])cc1`, for which the IC50 in data set [1] is greater than 5 µM; in data set [2], 5.93 µM; in data set [3], greater than 5 µM. Moreover, the results for the Activity in data set [6] and in data set [7] were 3% and 35%, respectively. Besides, the inhibition in data set [5] worked out at 29%.

Regarding `Nc1nc(-c2ccncc2)nn1C(=O)C1CCCCC1`, the IC50 in data set [1] is greater than 5 µM; in data set [2], greater than 1 µM; in data set [3] it was greater than 5 µM; in data set [4] it was greater than 5 µM. Also, the figures for the Activity in data set [6] and in data set [7] were 7% and 10%, respectively.

`Nc1nc(-c2ccncc2)nn1C(=O)c1ccccc1`: the IC50 in data set [1] was greater than 5 µM; in data set [2] it was 0.106 µM; in data set [3], 0.962 µM; in data set [4], greater than 5 µM. Also, the Activity in data set [6] amounted to 2%; in data set [7], 80%.

On to `Nc1nc(-c2ccccc2)nn1C(=O)c1ccccc1`, for which the IC50 in data set [1] is greater than 5 µM; in data set [2], 0.539 µM; in data set [3], 1.24 µM; in data set [4], greater than 5 µM. Further, the figures for the Activity in data set [6] and in data set [7] were 5% and 29%, respectively.

Regarding `Nc1nc(-c2ccccn2)nn1C(=O)C1CCCCC1`, the IC50 in data set [1] was greater than 5 µM; in data set [2], greater than 1 µM; in data set [3] it was greater than 5 µM; in data set [4] it was greater than 5 µM. Also, in data set [5], the inhibition was 11%.

Consider `Cc1cccc(C(=O)n2nc(-c3ccccn3)nc2N)c1`, for which the IC50 in data set [1] was greater than 5 µM; in data set [2], 0.093 µM; in data set [3], 0.086 µM; in data set [4], greater than 5 µM. The Activity is listed as 12% in data set [6] and 124% in data set [7]. In data set [5], the inhibition amounted to 83%.

With `CCOc1ccc(Nc2nc(N)n(C(=O)c3ccccc3)n2)cc1`, the IC50 was greater than 5 µM in data set [1], greater than 1 µM in data set [2], greater than 5 µM in data set [3] and greater than 5 µM in data set [4].

In the case of `Nc1n[nH]c(-c2ccccc2)n1`, the IC50 in data set [1], in data set [2], in data set [3] and in data set [4] was greater than 5 µM each time.

For `Nc1nc(-c2ccccn2)nn1C(=O)CNC(=O)c1ccccc1`, the IC50 in data set [1] was greater than 5 µM; in data set [2], 13.2 µM; in data set [3], greater than 132 µM; in data set [4], greater than 5 µM. Besides, the Activity in data set [6] is recorded as 3%; in data set [7] it was -2%. The inhibition in data set [5] was found to be 20%.

For `Nc1nc(-c2ccccn2)nn1C(=O)c1cccnc1`, the IC50 is greater than 5 µM in data set [1], 1.61 µM in data set [2], 0.494 µM in data set [3] and greater than 5 µM in data set [4]. Also, the inhibition in data set [5] amounted to 43%.

`Nc1n[nH]c(-c2ccncc2)n1`: the IC50 in data set [1], in data set [2], in data set [3] and in data set [4] was greater than 5 µM throughout. Further, the Activity is 1% in data set [6] and 5% in data set [7].

Take `[H]/N=C(/N)c1ccc(NCc2nc3cc(C(=O)N(CCC(=O)O)c4ccccn4)ccc3n2C)cc1` [DABIGATRAN]: in data set [6], the Activity is reported as 539%. This molecule also gave an IC50 in data set [2] greater than 33 µM.

`Cc1ccc(S(=O)(=O)n2nc(-c3ccncc3)nc2N)cc1`: the IC50 in data set [1] was greater than 5 µM; in data set [2], greater than 1 µM; in data set [3], greater than 5 µM; in data set [4], greater than 5 µM. The values for the Activity in data set [6] and in data set [7] were 2% and 5%, respectively.

For `Nc1nc(-c2ccccn2)nn1C(=O)c1ccc(F)cc1`, the IC50 in data set [1] is greater than 5 µM; in data set [2], 0.306 µM; in data set [3] it was 0.481 µM; in data set [4], greater than 5 µM. Further, the Activity in data set [6] amounted to 8%; in data set [7] it was 78%. Besides, the inhibition in data set [5] was 79%.

Consider `Nc1n[nH]c(-c2ccccn2)n1`, for which the IC50 in data set [1], in data set [2], in data set [3] and in data set [4] was greater than 5 µM in each case.

`Nc1nc(-c2ccccn2)nn1C(=O)c1ccccc1[N+](=O)[O-]`: the IC50 in data set [1] is greater than 5 µM; in data set [2], 1.56 µM; in data set [3], greater than 5 µM. Besides, in data set [5], the inhibition was found to be 43%.

As to `Nc1nc(-c2ccccn2)nn1C(=O)c1ccc(NC(=O)C(F)(F)F)cc1`, the IC50 in data set [1] is greater than 5 µM; in data set [2], 0.142 µM; in data set [3] it was 3.39 µM; in data set [4] it was greater than 5 µM. Further, the Ratio IC50 in data set [8] was 24. Also, in data set [5], the inhibition is 89%.

With `Nc1nc(-c2ccccn2)nn1C(=O)c1ccc(Br)cc1`, the IC50 in data set [1] is greater than 5 µM; in data set [2], 0.793 µM; in data set [3], 0.239 µM; in data set [4] it was greater than 5 µM. Moreover, the Activity in data set [6] is listed as 16%; in data set [7] it was 119%. The inhibition in data set [5] came out at 58%.
